Test results taken from ChEMBL document CHEMBL1145645, “Bis-tetrahydroisoquinoline derivatives: AG525E1, a new step in the search for non-quaternary non-peptidic small conductance Ca(2+)-activated K(+) channel blockers” (Bioorg Med Chem Lett, 2008).
Values belong to the compound of their own block, whether it stands above or below them.

Legend:
[1] = Inhibition of apamin-sensitive SK channel
[2] = target: Small conductance calcium-activated potassium channel protein 2 (Homo sapiens, UniProt Q9H2S1); test: Inhibition of SK2 expressed in CHO FlipIn cells by whole cell patch-clamp assay; format: cell-based
Sequence of Small conductance calcium-activated potassium channel protein 2 (Q9H2S1 whole entry): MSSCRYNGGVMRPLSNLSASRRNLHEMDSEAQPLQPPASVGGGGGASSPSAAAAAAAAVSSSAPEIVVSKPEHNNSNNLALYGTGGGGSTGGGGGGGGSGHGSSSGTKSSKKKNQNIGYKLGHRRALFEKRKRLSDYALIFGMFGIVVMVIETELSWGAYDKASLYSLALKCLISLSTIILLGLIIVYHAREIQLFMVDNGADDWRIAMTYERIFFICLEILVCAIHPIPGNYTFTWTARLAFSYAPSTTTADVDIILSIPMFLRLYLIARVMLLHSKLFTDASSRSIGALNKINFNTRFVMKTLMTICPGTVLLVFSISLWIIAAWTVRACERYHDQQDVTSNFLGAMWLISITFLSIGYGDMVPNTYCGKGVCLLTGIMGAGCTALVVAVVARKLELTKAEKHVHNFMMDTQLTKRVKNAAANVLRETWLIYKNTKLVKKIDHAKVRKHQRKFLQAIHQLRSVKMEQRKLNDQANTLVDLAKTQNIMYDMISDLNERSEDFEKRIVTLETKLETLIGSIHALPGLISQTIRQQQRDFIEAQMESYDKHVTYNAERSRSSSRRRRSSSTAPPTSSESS

[3] = target: T1, 5-hydroxytryptamine receptor 1A (Homo sapiens) (UniProt P08908); test: Inhibition of 5HT1A receptor at 10 uM
T1 sequence (whole entry): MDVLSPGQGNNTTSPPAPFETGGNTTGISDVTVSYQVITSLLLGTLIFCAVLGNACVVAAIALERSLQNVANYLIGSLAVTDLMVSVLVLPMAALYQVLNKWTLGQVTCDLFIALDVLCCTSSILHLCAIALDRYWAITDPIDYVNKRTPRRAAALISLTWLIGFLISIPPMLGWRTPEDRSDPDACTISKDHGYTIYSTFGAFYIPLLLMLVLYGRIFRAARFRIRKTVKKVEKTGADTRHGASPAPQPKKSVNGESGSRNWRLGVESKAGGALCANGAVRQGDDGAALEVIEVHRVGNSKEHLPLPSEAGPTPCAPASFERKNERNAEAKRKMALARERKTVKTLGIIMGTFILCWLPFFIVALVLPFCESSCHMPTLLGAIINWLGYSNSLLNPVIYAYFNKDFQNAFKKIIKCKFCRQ

[4] = Inhibition of L-type calcium channel at 10 uM
[5] = Lipophilicity, log P of the compound; format: physicochemical; details: octanol/water
How it was run: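 logP by potentiometric titration on a Sirius PCA200 analyser; at least three titrations at different phase volume ratios, mean logP reported; sample acidified to pH 1.8–2.0 with 0.5 M HCl, titrated with 0.5 M KOH to pH 12.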

[6] = Dissociation constant, pKa at pH 1.8 to 2.0; format: physicochemical
How it was run: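 pKa by potentiometric titration on a Sirius PCA200 analyser; at least three aqueous solutions titrated; sample acidified to pH 1.8–2.0 with 0.5 M aqueous HCl, then titrated with 0.5 M aqueous KOH to pH 12.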

[7] = Inhibition of apamin-sensitive SK channel at 10 uM
[8] = Inhibition of sigma 2 receptor at 10 uM
[9] = target: D(2) dopamine receptor (Homo sapiens) (UniProt P14416); test: Inhibition of dopamine D2 receptor at 10 uM
Sequence of D(2) dopamine receptor (Homo sapiens) (P14416 whole entry): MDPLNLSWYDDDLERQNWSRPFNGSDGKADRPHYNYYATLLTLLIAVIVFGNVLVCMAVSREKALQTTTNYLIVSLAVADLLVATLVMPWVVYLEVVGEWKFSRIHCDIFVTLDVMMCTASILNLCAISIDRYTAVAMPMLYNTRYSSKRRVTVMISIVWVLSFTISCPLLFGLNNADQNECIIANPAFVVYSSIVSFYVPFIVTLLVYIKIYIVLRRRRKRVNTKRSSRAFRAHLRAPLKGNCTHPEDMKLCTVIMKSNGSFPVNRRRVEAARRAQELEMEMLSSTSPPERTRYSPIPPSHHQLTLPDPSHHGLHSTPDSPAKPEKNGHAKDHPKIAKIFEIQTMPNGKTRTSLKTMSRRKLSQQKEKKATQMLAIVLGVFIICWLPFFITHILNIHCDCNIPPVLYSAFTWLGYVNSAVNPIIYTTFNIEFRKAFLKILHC

[10] = target: Small conductance calcium-activated potassium channel protein 3 (Homo sapiens, UniProt Q9UGI6); test: Inhibition of SK3 expressed in CHO FlipIn cells by whole cell patch-clamp assay; format: cell-based
Sequence of Small conductance calcium-activated potassium channel protein 3 (Q9UGI6 whole entry): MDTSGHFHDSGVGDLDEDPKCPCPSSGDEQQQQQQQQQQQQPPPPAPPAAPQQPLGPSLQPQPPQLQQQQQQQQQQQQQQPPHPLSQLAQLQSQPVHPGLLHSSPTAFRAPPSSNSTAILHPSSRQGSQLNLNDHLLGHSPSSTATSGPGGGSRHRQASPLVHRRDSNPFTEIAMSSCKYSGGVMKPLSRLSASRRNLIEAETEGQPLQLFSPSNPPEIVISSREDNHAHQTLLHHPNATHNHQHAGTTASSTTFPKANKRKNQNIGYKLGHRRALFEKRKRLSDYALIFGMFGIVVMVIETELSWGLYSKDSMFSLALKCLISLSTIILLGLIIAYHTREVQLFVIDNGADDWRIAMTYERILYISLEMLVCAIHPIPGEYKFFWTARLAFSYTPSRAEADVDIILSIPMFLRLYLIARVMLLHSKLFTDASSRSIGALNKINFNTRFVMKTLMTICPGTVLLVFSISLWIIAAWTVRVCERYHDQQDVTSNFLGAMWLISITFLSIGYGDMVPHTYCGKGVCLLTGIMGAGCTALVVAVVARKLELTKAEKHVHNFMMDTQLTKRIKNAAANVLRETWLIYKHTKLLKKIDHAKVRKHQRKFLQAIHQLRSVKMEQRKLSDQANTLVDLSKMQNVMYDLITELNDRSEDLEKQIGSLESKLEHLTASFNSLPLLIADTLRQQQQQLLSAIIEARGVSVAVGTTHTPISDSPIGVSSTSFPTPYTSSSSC

[11] = target: Histamine H3 receptor (Homo sapiens) (UniProt Q9Y5N1); test: Inhibition of histamine H3 receptor at 10 uM
Sequence of Histamine H3 receptor (Homo sapiens) (Q9Y5N1 whole entry): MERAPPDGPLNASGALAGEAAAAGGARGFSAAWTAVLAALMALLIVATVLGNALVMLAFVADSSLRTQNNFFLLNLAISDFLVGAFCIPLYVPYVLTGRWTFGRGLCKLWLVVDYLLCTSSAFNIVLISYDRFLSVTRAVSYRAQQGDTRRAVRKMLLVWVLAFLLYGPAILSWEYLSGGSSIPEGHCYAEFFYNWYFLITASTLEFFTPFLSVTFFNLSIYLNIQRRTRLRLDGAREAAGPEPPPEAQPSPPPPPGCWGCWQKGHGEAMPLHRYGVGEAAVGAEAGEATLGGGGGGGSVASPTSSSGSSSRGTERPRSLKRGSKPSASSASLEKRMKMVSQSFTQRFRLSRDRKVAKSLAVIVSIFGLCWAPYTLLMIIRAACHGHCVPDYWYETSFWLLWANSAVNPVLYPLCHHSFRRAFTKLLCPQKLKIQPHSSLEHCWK

[12] = target: Small conductance calcium-activated potassium channel protein 1 (Homo sapiens, UniProt Q92952); test: Inhibition of SK1 expressed in CHO FlipIn cells by whole cell patch-clamp assay; format: cell-based
Sequence of Small conductance calcium-activated potassium channel protein 1 (Q92952 whole entry): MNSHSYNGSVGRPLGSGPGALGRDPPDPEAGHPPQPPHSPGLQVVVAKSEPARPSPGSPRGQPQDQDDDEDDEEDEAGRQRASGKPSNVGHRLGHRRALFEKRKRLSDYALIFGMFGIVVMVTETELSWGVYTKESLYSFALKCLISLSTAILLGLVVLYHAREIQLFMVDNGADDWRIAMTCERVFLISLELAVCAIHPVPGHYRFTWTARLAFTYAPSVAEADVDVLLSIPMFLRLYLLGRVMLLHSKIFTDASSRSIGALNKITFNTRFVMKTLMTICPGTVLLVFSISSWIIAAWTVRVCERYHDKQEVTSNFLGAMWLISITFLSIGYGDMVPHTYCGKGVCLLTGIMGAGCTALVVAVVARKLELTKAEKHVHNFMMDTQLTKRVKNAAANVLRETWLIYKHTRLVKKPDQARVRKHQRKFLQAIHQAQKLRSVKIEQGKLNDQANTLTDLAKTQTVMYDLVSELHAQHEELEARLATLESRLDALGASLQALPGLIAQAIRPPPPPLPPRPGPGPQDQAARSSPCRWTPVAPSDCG
How it was run: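 Whole-cell patch clamp on CHO FlipIn cells stably transfected with SK1, grown in Ham's F-12 with 10% calf serum, streptomycin/penicillin and hygromycin-B. Pipette solution (mM): KCl 130, EGTA 10, CaCl2 8.751, MgCl2 1.08, Hepes 10 ([…]), pH 7.2. K+ currents at −50 mV; percent inhibition at increasing concentrations, normalised to full block by 100 µM N-methyl-laudanosine.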

Structure (SMILES): COc1cc2c(cc1OC)[C@@H](CCC[C@H]1c3cc(OC)c(OC)cc3CCN1C)N(C)CC2
Ki [1]: 1.42 µM

Structure (SMILES): COc1cc2c(cc1OC)[C@@H](CCC[C@@H]1c3cc(OC)c(OC)cc3CCN1C)N(C)CC2
Ki [1]: 1.89 µM

Structure (SMILES): COc1cc2c(cc1OC)[C@H](CCC[C@H]1c3cc(OC)c(OC)cc3CCN1C)N(C)CC2
IC50 [2]: 2.6 µM | Ki [1]: 0.293 µM | inhibition [3]: 39% | inhibition [4]: 36% | logP [5]: 2.9 | pKa [6]: 8.1 | inhibition [7]: 61% | inhibition [8]: 39% | inhibition [9]: 31% | IC50 [10]: 3 µM | inhibition [11]: 37% | IC50 [12]: 3.8 µM

Structure (SMILES): COc1ccc(CC2c3cc(OC)c(OC)cc3CCN2C)cc1OC (configuration not stated) [LAUDANOSINE]
Ki [1]: 30 µM

Continued, values first:

Ki [1]: 1.6 µM
Structure (SMILES): COc1ccc(C[C@H]2c3cc(OC)c(OC)cc3CC[N+]2(C)C)cc1OC [LAUDANOSINE METHIODIDE]

Ki [1]: 0.221 µM
Structure (SMILES): Cc1cc(N)c2ccccc2[n+]1CCCCCCCCCC[n+]1c(C)cc(N)c2ccccc21 [DEQUALINIUM CHLORIDE]
